Source: ChEMBL document CHEMBL1138430, “Novel tetrahydroisoquinolines are histamine H3 antagonists and serotonin reuptake inhibitors” (Bioorg Med Chem Lett, 2007)
The source made the active and inactive calls. The calls are words filed in the database; no cut-off is given here.

Tests used:
Histamine H3 receptor [1] = molecular target: T1, Histamine H3 receptor (Homo sapiens, UniProt Q9Y5N1); experiment: Binding affinity at human histamine H3 receptor
Histamine H3 receptor [2] = molecular target: T1, Histamine H3 receptor; experiment: Antagonist activity at human histamine H3 receptor; assay type: functional; conditions: read-out: pA2 (converted)
[3] = molecular target: D(1A) dopamine receptor (Homo sapiens) (UniProt P21728); experiment: Binding affinity at dopamine D1 receptor at 1 uM
[4] = molecular target: T2, Galanin receptor type 2 (Homo sapiens) (UniProt O43603); experiment: Binding affinity at galanin 2 receptor at 1 uM
T2 sequence (whole entry): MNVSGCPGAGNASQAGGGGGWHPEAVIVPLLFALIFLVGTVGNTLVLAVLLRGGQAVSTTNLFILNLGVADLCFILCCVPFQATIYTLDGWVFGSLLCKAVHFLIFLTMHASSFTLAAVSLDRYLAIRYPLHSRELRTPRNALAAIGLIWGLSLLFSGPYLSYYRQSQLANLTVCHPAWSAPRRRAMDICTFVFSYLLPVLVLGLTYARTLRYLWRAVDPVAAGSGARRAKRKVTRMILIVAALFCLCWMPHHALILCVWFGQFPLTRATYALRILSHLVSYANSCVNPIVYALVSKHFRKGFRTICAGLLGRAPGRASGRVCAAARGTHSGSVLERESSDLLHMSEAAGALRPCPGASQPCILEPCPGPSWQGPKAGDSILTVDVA

[5] = molecular target: T3, Muscarinic acetylcholine receptor M2 (Homo sapiens) (UniProt P08172); experiment: Binding affinity at muscarinic M2 receptor at 1 uM
T3 sequence (whole entry): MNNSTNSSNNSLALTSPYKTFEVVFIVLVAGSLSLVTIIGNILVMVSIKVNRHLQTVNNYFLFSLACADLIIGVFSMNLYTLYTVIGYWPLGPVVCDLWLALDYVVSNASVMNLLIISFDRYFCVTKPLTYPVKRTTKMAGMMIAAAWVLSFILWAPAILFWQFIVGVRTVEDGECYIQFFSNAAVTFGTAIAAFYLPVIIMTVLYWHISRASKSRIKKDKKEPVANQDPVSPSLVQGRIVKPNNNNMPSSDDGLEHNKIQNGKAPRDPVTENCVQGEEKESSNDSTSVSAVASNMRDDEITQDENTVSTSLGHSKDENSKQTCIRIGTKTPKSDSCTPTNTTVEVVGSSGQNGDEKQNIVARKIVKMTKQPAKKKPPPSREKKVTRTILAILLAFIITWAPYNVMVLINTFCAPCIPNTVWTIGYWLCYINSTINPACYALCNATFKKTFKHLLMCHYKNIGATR

[6] = molecular target: Mu-type opioid receptor (Homo sapiens) (UniProt P35372); experiment: Binding affinity at MOP receptor at 1 uM
[7] = system: Voltage-gated potassium channel; experiment: Binding affinity for potassium channel at 1 uM; assay type: protein assay; conditions: human
[8] = system: Voltage-gated calcium channel; experiment: Binding affinity for calcium channel at 1 uM; assay type: protein-complex assay; conditions: human
[9] = molecular target: Sodium-dependent noradrenaline transporter (Homo sapiens, UniProt P23975); experiment: Inhibition of [3H]nisoxetine uptake in human NET expressed in MDCK cells; assay type: cell-based
[10] = molecular target: Sodium-dependent dopamine transporter (Homo sapiens, UniProt Q01959); experiment: Inhibition of [3H]WIN-uptake in human DAT expressed in CHO cells; assay type: cell-based
How it was run: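 Human DAT expressed in CHO cells; membranes were incubated on ice for 2 h with 10.9 nM [3H]-WIN 35,428, then harvested by rapid filtration. Nonspecific binding was defined with GBR-12909. Ki values are means of at least three experiments run in triplicate, with SEM.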

[11] = Plasma clearance in po and iv dosed rat; assay type: ADME, organism-based
[12] = Volume of distribution at steady state in po and iv dosed rat; assay type: ADME, organism-based; conditions: in vivo, read-out: Vdss
[13] = Half life in po and iv dosed rat; assay type: ADME, organism-based; conditions: in vivo
[14] = Bioavailability in po dosed rat; assay type: ADME, organism-based; conditions: in vivo
Rattus norvegicus [15] = experiment: Ex vivo receptor occupancy at SERT in rat at 0.3 mg/kg, sc; assay type: functional; conditions: route subcutaneous
How it was run: (§1)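 Ex vivo receptor occupancy was measured in rat brain at SERT and at the H3 receptor after a single subcutaneous dose. Brain drug concentrations were determined alongside occupancy.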

Rattus norvegicus [16] = experiment: Ex vivo receptor occupancy at histamine H3 receptor in rat at 0.3 mg/kg, sc; assay type: functional; conditions: route subcutaneous; how it was run: as §1
Brain = experiment: Drug level in rat brain at 0.3 mg/kg, sc; assay type: ADME, organism-based; design: dose 0.3 mg/kg, route subcutaneous; conditions: in vivo, read-out: Drug uptake
[17] = Cmax in rat brain at 10 mg/kg, po; assay type: ADME, organism-based; design: dose 10 mg/kg, route oral

Sequence of D(1A) dopamine receptor (Homo sapiens) (P21728 whole entry): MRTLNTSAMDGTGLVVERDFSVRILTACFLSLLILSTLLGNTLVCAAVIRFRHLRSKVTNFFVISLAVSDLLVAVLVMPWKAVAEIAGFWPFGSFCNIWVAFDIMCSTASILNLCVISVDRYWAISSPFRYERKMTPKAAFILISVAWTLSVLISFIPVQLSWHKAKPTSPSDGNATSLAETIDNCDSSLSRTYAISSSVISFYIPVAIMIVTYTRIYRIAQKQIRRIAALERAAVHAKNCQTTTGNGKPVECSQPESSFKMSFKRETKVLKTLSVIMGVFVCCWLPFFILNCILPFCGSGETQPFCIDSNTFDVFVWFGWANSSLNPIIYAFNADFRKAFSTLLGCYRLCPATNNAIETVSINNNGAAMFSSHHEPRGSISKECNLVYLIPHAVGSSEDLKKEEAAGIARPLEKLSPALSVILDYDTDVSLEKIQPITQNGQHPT
Sequence of Mu-type opioid receptor (Homo sapiens) (P35372 whole entry): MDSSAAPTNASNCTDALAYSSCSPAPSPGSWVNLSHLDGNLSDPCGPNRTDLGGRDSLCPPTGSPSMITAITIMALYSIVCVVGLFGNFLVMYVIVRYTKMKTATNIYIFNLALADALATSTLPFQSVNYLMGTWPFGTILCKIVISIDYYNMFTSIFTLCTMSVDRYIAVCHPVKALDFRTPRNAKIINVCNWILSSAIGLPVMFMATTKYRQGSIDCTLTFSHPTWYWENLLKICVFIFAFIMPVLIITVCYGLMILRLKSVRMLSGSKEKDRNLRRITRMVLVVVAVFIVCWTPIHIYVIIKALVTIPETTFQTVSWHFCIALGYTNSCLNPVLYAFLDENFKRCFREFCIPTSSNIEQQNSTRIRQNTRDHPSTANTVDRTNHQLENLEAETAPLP
Sequence of Sodium-dependent dopamine transporter (Q01959 whole entry): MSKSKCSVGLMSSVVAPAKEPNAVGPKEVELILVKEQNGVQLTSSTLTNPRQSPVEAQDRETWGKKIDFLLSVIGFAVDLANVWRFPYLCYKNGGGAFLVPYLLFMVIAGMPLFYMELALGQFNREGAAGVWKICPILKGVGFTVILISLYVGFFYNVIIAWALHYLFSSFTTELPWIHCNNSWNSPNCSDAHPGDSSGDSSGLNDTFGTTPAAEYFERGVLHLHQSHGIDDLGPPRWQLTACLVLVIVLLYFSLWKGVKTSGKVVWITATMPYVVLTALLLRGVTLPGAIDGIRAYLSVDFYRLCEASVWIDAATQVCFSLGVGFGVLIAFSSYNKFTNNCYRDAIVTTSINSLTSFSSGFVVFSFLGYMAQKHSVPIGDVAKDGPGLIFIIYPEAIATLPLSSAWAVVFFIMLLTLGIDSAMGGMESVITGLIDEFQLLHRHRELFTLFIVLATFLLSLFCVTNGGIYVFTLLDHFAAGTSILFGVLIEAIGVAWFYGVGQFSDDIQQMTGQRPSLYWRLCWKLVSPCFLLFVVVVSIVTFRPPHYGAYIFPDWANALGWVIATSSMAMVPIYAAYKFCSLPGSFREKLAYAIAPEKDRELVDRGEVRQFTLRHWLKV
T1 sequence (Q9Y5N1 whole entry): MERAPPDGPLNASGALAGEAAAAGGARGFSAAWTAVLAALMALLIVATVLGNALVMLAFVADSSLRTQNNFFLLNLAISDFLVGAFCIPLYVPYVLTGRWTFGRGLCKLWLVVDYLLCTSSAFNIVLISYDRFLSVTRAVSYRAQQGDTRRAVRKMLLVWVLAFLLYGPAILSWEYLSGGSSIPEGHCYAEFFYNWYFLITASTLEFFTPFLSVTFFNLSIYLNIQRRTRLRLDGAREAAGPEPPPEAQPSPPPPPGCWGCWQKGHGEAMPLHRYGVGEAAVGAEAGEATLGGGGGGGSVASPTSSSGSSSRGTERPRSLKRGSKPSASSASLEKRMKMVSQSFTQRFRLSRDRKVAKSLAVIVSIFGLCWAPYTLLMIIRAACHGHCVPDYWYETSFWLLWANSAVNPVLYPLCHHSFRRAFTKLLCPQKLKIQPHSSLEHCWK
Sequence of Sodium-dependent noradrenaline transporter (P23975 whole entry): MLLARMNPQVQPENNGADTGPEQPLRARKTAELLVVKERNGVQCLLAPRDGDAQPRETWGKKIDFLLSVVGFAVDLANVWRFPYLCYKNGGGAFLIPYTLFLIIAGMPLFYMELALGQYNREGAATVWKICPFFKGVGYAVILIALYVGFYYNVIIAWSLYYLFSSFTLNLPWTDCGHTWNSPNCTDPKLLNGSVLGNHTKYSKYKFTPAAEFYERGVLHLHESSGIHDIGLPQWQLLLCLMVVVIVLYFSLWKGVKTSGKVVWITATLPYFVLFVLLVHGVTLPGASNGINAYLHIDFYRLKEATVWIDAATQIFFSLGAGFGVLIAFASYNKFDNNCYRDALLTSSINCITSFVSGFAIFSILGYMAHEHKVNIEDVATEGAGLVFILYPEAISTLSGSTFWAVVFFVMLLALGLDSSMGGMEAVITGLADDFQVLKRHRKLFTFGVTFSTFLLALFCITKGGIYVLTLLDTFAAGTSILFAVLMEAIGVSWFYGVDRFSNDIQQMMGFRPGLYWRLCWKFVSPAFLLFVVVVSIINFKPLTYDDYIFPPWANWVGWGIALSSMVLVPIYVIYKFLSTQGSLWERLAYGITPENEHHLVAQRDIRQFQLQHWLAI

| Compound | Ki (Histamine H3 receptor [1]) | Kb (Histamine H3 receptor [2]) | Activity [3] | Activity [4] | Activity [5] | Activity [6] | Activity [7] | Activity [8] | Ki [9] | Ki [10] | clearance [11] | Vd [12] | half-life [13] | bioavailability [14] | Activity (Rattus norvegicus [15]) | Activity (Rattus norvegicus [16]) | concentration (Brain) | Cmax [17] |
| --- | --- | --- | --- | --- | --- | --- | --- | --- | --- | --- | --- | --- | --- | --- | --- | --- | --- | --- |
| COc1ccc([C@@H]2CN(C)Cc3cc(OCCCN4CCOC[C@@H]4C)ccc32)cc1 | 5.6 nM | 0.891 nM | inactive | inactive | inactive | inactive | Not Active | Not Active | 121 nM | 102 nM | 18.1 mL/min/kg | 6.8 L/kg | 9 h | 5% | 100% | 100% | 880 nM |  |
| CSc1ccc(C2CN(C)Cc3cc(OCCCN4CCOCC4)ccc32)cc1 (racemic) |  |  | inactive | inactive | inactive | inactive | Not Active | Not Active | 106 nM | 29 nM | 14 mL/min/kg | 5.1 L/kg | 6.6 h | 38% | 100% | 100% | 670 nM | 9600 nM |
| CSc1ccc(C2CN(C)Cc3cc(OCCCN4CCC(F)CC4)ccc32)cc1 (racemic) |  |  | inactive | inactive | inactive | inactive |  |  |  |  |  |  |  |  |  |  |  |  |
